In ChEMBL document CHEMBL4819122, “Novel 4-(piperazin-1-yl)quinolin-2(1H)-one bearing thiazoles with antiproliferative activity through VEGFR-2-TK inhibition” (Bioorg Med Chem, 2021):
The source made the active and inactive calls. No cut-off for these calls is given here.

What was measured:
CAKI-1 = assay: Cytotoxicity against human Caki1 assessed as growth inhibition at 10 uM by NCI protocol relative to control; type: functional; settings: read-out: GI
Outline: (§1)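 Run by NCI as a single-dose screen at 10 μM across the sixty-cell-line panel, which covers nine human tumour tissue types. The read-out is percent growth inhibition of treated cells relative to untreated cells.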

T47D [1] = assay: Induction of cell cycle arrest in human T47D cells assessed as increase in accumulation at S phase after 24 hrs by propidium iodide/Annexin V staining based FACScan flow cytometry(reference value: 34.62%); type: functional
UACC-62 = assay: Cytotoxicity against human UACC-62 assessed as growth inhibition at 10 uM by NCI protocol relative to control; type: functional; settings: read-out: GI
Outline: (§2)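 Run by the NCI under its standard protocol: one dose of 10 μM against a sixty-line panel from nine human tumour tissues. Result given as percent growth inhibition of treated cells relative to untreated cells.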

T47D [2] = assay: Induction of cell cycle arrest in human T47D cells assessed as increase in accumulation at G0/G1 phase after 24 hrs by propidium iodide/Annexin V staining based FACScan flow cytometry(reference value: 52.59%); type: functional
EKVX = assay: Cytotoxicity against human EKVX assessed as growth inhibition at 10 uM by NCI protocol relative to control; type: functional; settings: read-out: GI; outline: as §1
MDA-MB-468 = assay: Cytotoxicity against human MDA-MB-468 assessed as growth inhibition at 10 uM by NCI protocol relative to control; type: functional; settings: read-out: GI; outline: as §1
T47D [3] = assay: Induction of apoptosis in human T47D cells assessed as late apoptotic cells after 24 hrs by Annexin V-FITC/propidium iodide staining based flow cytometric analysis (reference value: 0.21 %); type: functional
T47D [4] = assay: Induction of apoptosis in human T47D cells assessed as early apoptotic cells after 24 hrs by Annexin V-FITC/propidium iodide staining based flow cytometric analysis (reference value: 0.66 %); type: functional
UO-31 = assay: Cytotoxicity against human UO31 assessed as growth inhibition at 10 uM by NCI protocol relative to control; type: functional; settings: read-out: GI; outline: as §2
786-0 = assay: Cytotoxicity against human 786-0 assessed as growth inhibition at 10 uM by NCI protocol relative to control; type: functional; settings: read-out: GI; outline: as §1
T47D [5] = assay: Induction of cell cycle arrest in human T47D cells assessed as increase in accumulation at G2/M phase after 24 hrs by propidium iodide/Annexin V staining based FACScan flow cytometry(reference value: 12.79%); type: functional
T47D [6] = assay: Cytotoxicity against human T47D cells assessed as reduction in cell viability after 3 hrs by MTT assay
HCT-116 = assay: Cytotoxicity against human HCT-116 assessed as growth inhibition at 10 uM by NCI protocol relative to control; type: functional; settings: read-out: GI; outline: as §1
T47D [7] = assay: Cytotoxicity against human T-47D assessed as growth inhibition at 10 uM by NCI protocol relative to control; type: functional; settings: read-out: GI; outline: as §2
T47D [8] = assay: Induction of cell cycle arrest in human T47D cells assessed as increase in accumulation at pre G1 phase after 24 hrs by propidium iodide/Annexin V staining based FACScan flow cytometry(reference value: 2.61%); type: functional
SR = assay: Cytotoxicity against human SR assessed as growth inhibition at 10 uM by NCI protocol relative to control; type: functional; settings: read-out: GI; outline: as §2
A498 = assay: Cytotoxicity against human A498 assessed as growth inhibition at 10 uM by NCI protocol relative to control; type: functional; settings: read-out: GI; outline: as §1
T47D [9] = assay: Induction of apoptosis in human T47D cells assessed as total apoptotic cells after 24 hrs by Annexin V-FITC/propidium iodide staining based flow cytometric analysis (reference value: 2.61 %); type: functional
SF-539 = assay: Cytotoxicity against human […] assessed as growth inhibition at 10 uM by NCI protocol relative to control; type: functional; settings: read-out: GI; outline: as §1
IGROV-1 = assay: Cytotoxicity against human IGROVI assessed as growth inhibition at 10 uM by NCI protocol relative to control; type: functional; settings: read-out: GI; outline: as §1
T47D [10] = assay: Induction of apoptosis in human T47D cells assessed as necrotic cells after 24 hrs by Annexin V-FITC/propidium iodide staining based flow cytometric analysis (reference value: 1.74%); type: functional
MOLT-4 = assay: Cytotoxicity against human MOLT-4 assessed as growth inhibition at 10 uM by NCI protocol relative to control; type: functional; settings: read-out: GI; outline: as §1
HOP-92 = assay: Cytotoxicity against human HOP-92 assessed as growth inhibition at 10 uM by NCI protocol relative to control; type: functional; settings: read-out: GI; outline: as §1
MCF10 = assay: Cytotoxicity against human MCF10 cells assessed as reduction in cell viability after 3 hrs by MTT assay; settings: MCF10, 3 h
MDA-MB-435 = assay: Cytotoxicity against human MDA-MB-435 assessed as growth inhibition at 10 uM by NCI protocol relative to control; type: functional, cell-based; outline: as §1

## O=C(CN1CCN(c2cc(=O)[nH]c3ccc(F)cc23)CC1)Nc1nc(-c2ccccc2)cs1
CAKI-1
  inhibition of growth at 10 µM: 17.4%
T47D [1]
  Activity: 52.39%
UACC-62
  inhibition of growth at 10 µM: 14.4%
T47D [2]
  Activity: 41.31%
EKVX
  inhibition of growth at 10 µM: 14.6%
MDA-MB-468
  inhibition of growth at 10 µM: 12.5%
T47D [3]
  Activity: 27.88%
T47D [4]
  Activity: 2.31%
UO-31
  inhibition of growth at 10 µM: 24.2%
786-0
  inhibition of growth at 10 µM: 10.3%
T47D [5]
  Activity: 6.3%
T47D [6]
  IC50: 7.2 µM
HCT-116
  inhibition of growth at 10 µM: 16%
T47D [7]
  inhibition of growth at 10 µM: 29.6%
T47D [8]
  Activity: 43.05%
SR
  inhibition of growth at 10 µM: 21.2%
A498
  inhibition of growth at 10 µM: 27.9%
T47D [9]
  Activity: 43.05%
SF-539
  inhibition of growth at 10 µM: 13.3%
IGROV-1
  inhibition of growth at 10 µM: 16.1%
T47D [10]
  Activity: 12.86%
MOLT-4
  inhibition of growth at 10 µM: 13.3%
HOP-92
  inhibition of growth at 10 µM: 10.9%
MCF10
  IC50: 39.4 µM
MDA-MB-435
  growth inhibition (GI): inactive
